Hits are enriched below; roughly 3.3% of the tested compounds scored in any of these assays.
PMI act hi M6P: increases human PMI activity with near-saturating mannose 6-phosphate; P34949; activation factor at 20 µM; AID 1216; coupled PMI enzyme assay, resazurin fluorescence, 20 min; hits give high values; 1 = untreated enzyme, 0 = substrate-free blank; 190,000 tested, 0.34% active;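 active = activation factor of 2 or more at 20 µM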
Target sequence (P34949 whole entry, looked up): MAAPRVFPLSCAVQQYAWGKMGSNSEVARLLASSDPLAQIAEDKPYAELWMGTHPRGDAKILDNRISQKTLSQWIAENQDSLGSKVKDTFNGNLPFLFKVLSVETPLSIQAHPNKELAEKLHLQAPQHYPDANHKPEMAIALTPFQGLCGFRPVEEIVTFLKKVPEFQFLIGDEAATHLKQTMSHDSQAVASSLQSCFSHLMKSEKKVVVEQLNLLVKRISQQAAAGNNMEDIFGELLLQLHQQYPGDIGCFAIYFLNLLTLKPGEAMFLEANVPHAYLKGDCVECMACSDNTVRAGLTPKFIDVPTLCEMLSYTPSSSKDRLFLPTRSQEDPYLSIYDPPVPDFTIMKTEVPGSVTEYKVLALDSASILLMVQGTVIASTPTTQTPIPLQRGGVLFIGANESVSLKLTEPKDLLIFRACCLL
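Test system: human phosphomannose isomerase with PGI, G6PDH, diaphorase coupling enzymes; Amount: PMI at 15 ng/mL final; Reagent: Mannose-6-phosphate 1.0 mM (near-saturating) plus 0.22 mM NADP+; Timing: 20 min, room temperature; Technique: resorufin fluorescence at Ex 544/Em 590 nm; Dosing: 20 µM single dose.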
Cl transport mod: modulators of human KCC2 chloride dependent transport | Q9H2X9 | KCC2 cells, thallium flux FluoZin-2 fluorescence | B-score of Tl+ flux slope (higher = more flux/activation; lower = inhibition) at 10 µM | 190,000 tested, 2.2% active | AID 1456;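 active = thallium flux slope and its plate-corrected score both differing from the plate sample mean at a set confidence after two filtering rounds, in either direction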;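 also: slope of fluorescence scaled to starting intensity during 10 to 20 s after thallium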
ROMK mod: modulates human ROMK potassium channel activity. AID 1918. Tet-inducible ROMK, thallium flux fluorescence; actives lie on both sides. 130,000 tested, 2% active. B-score at 10 µM;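 active = signal ratio slope over the read window, or its plate-corrected B-score, at least 3 SD from the plate mean, either direction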;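 also: B-score of the F/F0 ratio slope over 7 to 12 s after thallium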
ABCB1 inh: blocks JC-1 efflux by human ABCB1 transporter | AID 1326 | 190,000 tested, 0.067% active | inhibition, % at 6.6 µM | P08183 | CCRF-Adr cells, flow cytometry; in the data active = inhibition above about 40%;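 also: higher value means more JC-1 retained so stronger ABCB1 efflux block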
PMI activator: phosphomannose isomerase (human) activation. 190,000 tested, 0.005% active. purified human PMI, coupled resazurin fluorescence, 20 min; hits give high values; 1 = vehicle control, 0 substrate-free wells. activation factor at 20 µM. AID 1214;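 active = activation factor of 2 or more at 20 µM, relative to plate controls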
ABCG2 block: inhibitors of human ABCG2 transporter, ABCB1 counter-screen | Q9UNQ0 | IgMXP3 cells, JC-1 efflux, flow cytometry | inhibition, % at 6.6 µM | 190,000 tested, 0.1% active | AID 1325;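 active = inhibition above 80%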
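Test system: IgMXP3 (ABCG2) plus far-red-tagged CCRF-Adr (ABCB1) cells / Amount: 3 million cells/mL in well / Reagent: JC-1 transporter substrate / Timing: 10 min compound exposure, 25 °C / Signal: flow cytometry, 530 nm JC-1 signal / Read-out: percent efflux inhibition, scaled nicardipine 100% to DMSO 0% / Benchmarks: nicardipine as high control, DMSO as low control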
Large screens that a line does not name were inactive.

CNC(=S)Nc1sc2c(c1C(=O)OC)CCC2	Cl transport mod 52, ROMK mod 6.3
C=CCN(CC=C)C(=S)NC(=O)/C=C/c1ccc(C)cc1	Cl transport mod 15
COC(=O)C1CC(O)CN1C(=O)NC1CCCCC1 (centres undefined)	PMI act hi M6P 2.4
Cc1ccc(C(=O)N2CCN(c3ccc(NC(=S)NC(=O)c4cccs4)cc3)CC2)cc1	none (no result: ROMK mod)
COc1ccc(CCNC(=O)c2nnn(CC(=O)Nc3cccc(F)c3)c2N)cc1OC	none
CCCCN(NC(C)=O)c1nc(Cl)nc(NC(C)C)n1	none
O=S(NCc1ccco1)C12CC3CC(CC(C3)C1)C2 (centres undefined)	PMI act hi M6P 2
O=C(Nc1ccc(Cl)cc1)C(c1ccccc1)N1CCOCC1 (centres undefined)	none
O=C(Nc1ccccc1C(=O)O)c1cccc(NC(=O)c2ccc(Br)o2)c1	Cl transport mod -3.2
CCOC(=O)c1c(NC(=S)NC)sc2c1CC(C)(C)SC2	Cl transport mod 37 (no result: ROMK mod)
O=c1c(N2CCCCC2)coc2ccccc12	PMI act hi M6P 2 (no result: Cl transport mod)
Cc1cc(Nc2ccccc2)n(-c2nc3ccccc3[nH]2)n1	Cl transport mod 3.3 (no result: ROMK mod)
COc1cccc(-n2c(=O)c3c(C)c(C(=O)N(C)C)sc3n(CC(=O)NCC3CCCO3)c2=O)c1 (centres undefined)	none
Cc1noc(C)c1C(=O)OCC(=O)NC1CC1	none
N#C/C(=C\c1ccc(-c2ccc(C(=O)O)cc2)o1)C(=O)NCC1CCCO1 (centres undefined)	none
C=CCN=c1scc(-c2ccccc2)n1/N=C/c1ccccn1	Cl transport mod -4.1
CCOc1cc(C2NN=C(c3ccc(C)cc3)S2)ccc1O (centres undefined)	Cl transport mod 40.9 (no result: ROMK mod)
C/C(=N\NC(=O)c1c(Cl)c(C)nn1C)c1cccc(NC(=O)COc2ccccc2)c1	ROMK mod 4.11
Cn1c(SCC(=O)c2ccc3c(c2)NC(=O)CO3)nc2ccccc21	none
O=C(N/N=C/c1oc(O)c2ccccc12)c1ccccc1	PMI act hi M6P 2.4
O=C(/C=C/c1cccs1)N1CCN(c2ccccc2)CC1	none
COc1ccc(C(=O)NC(=S)N(Cc2ccccc2)Cc2ccccc2)cc1	Cl transport mod 64 (no result: ROMK mod)
CC12CCC(C(=O)N3CCC(Cc4ccccc4)CC3)(C(=O)C1=O)C2(C)C (centres undefined)	none
CCOC(=O)c1c(/N=C/N(C)C)sc(/C=N/Nc2ccccc2)c1-c1ccc(Cl)cc1	PMI act hi M6P 2.1
O=C(/C=C/NNC(=O)c1ccccc1)c1ccc(Br)cc1	Cl transport mod 8.83 (no result: ROMK mod)
CCc1ccc(/C=C2/SC(=S)N(CC(=O)Nc3nc4ccccc4s3)C2=O)cc1	Cl transport mod 4.9 (no result: ROMK mod)
CCC1(C)Cc2nc3sc(C(=O)O)c(N)c3cc2CO1 (centres undefined)	PMI act hi M6P 2.2 (no result: ROMK mod)
Cc1ccc(NC(=S)c2nc3ccccc3[nH]2)c(C)c1	Cl transport mod 64.6
O=C(O)CCC(=O)Nc1ccc(/C=C/C(=O)C2CC2)cc1	none (no result: PMI act hi M6P, PMI activator)
CCC(O)CC(C(=O)NNc1ccccc1)C(=O)NNc1ccccc1 (centres undefined)	PMI act hi M6P 2.8
CCc1ccc(OC(C)c2nnc(SCC(=O)Nc3ncccc3C)n2C)cc1 (centres undefined)	none
Cc1cc2nnc(SCC(=O)OC(C)C)n2c2ccccc12	none (no result: ROMK mod)
CN(Cc1ccccc1)C(=S)NC(=O)C1CCCCC1	Cl transport mod 14 (no result: ROMK mod)
CCCN(CCC)C1CC(=O)N(Cc2ccccc2)C1=O (centres undefined)	none
Cc1cc(O)c(/C=N/OCc2ccc(Cl)cc2Cl)c(=O)o1	none
COc1cccc(-c2nc(CS(=O)(=O)CC(=O)NCCCN3CCc4ccccc4C3)c(C)o2)c1	Cl transport mod -3.9 (no result: ROMK mod)
CCOC(=O)CSc1nnc(CNC(=O)c2ccc([N+](=O)[O-])cc2)n1C	none (no result: Cl transport mod, ROMK mod)
CC(NC(=O)Cc1cccs1)c1ccncc1 (centres undefined)	none (no result: ROMK mod)
O=C1NC(=S)S/C1=C\c1coc2ccccc2c1=O	ROMK mod -4.6 (no result: Cl transport mod)
Fc1cccc(/C=C2\CCCC3=C2NC(=S)NC3c2cccc(F)c2)c1 (centres undefined)	none (no result: PMI act hi M6P, ROMK mod, ABCB1 inh, PMI activator, ABCG2 block)
O=C(NC1CCCCC1)C1CC(O)CN1C(=O)OCc1ccccc1 (centres undefined)	none (no result: ROMK mod)
CC(=O)c1sc(NC(=O)C2(F)C(F)(F)C(F)(F)C(F)(F)C(F)(F)C2(F)F)nc1C	none (no result: ROMK mod)
CCC/C(=N/NC(=O)c1ccccc1Cl)c1ccccc1	none (no result: ROMK mod)
CN(C)c1cc[n+](CC(=O)c2ccc(-c3ccccc3)cc2)cc1	none
[O-]C1=N/[N+](=C/c2ccccc2Cl)CC1	PMI act hi M6P 2
O=C(Oc1c(Cl)cc(Cl)c2cccnc12)c1cccc([N+](=O)[O-])c1	Cl transport mod 51
CCCCCn1c(CN2CCN(c3cc(Cl)ccc3C)CC2)nc2c1c(=O)[nH]c(=O)n2C	none (no result: ROMK mod)
CCOC(=O)N1CCN(C(=S)NC(=O)c2cncc(Br)c2)CC1	none
O=C(COc1ccc([N+](=O)[O-])cc1)Nc1ccc(C(=O)NCc2cccnc2)cc1	none (no result: Cl transport mod, ROMK mod)
COc1cc(/C=N/Nc2cccc(C)c2)ccc1OC(=O)c1cccs1	PMI act hi M6P 2.1
O=C(NCC(c1cccs1)N1CCOCC1)c1ccccc1NS(=O)(=O)c1cccc([N+](=O)[O-])c1 (centres undefined)	none (no result: ROMK mod)
Cc1cc(N/C(=N\S(=O)(=O)c2ccc(F)cc2F)c2ccccc2)no1	none
CCOC(=O)c1c(C)n(C)c2ccc(O)c(CN(CC)CC)c12	none (no result: Cl transport mod)
Cc1[nH][nH]c(=O)c1C(c1c(C)[nH][nH]c1=O)c1cn(Cc2cccc3ccccc23)c2ccccc12	ROMK mod -2.7
O=C(Nc1ccccc1N1CCCC1)c1cccnc1	PMI act hi M6P 2.1 (no result: ROMK mod)
COc1cc(C(=O)OCCNC(=O)c2ccncc2)cc(OC)c1OC	none (no result: ROMK mod)
COc1ccc(NC(=O)Cn2c(CCC(=O)O)ccc2-c2ccc(C)cc2)cc1	none
CC1=NOC(=O)/C1=C/c1ccc(-c2ccc(Cl)cc2)o1	ROMK mod -2.7 (no result: Cl transport mod)
CC1CCN(CCCCOc2cccc(Br)c2)CC1	none
C=CCN(CC=C)C(=S)NC(=O)c1ccc(-c2ccccc2)cc1	Cl transport mod 31, ROMK mod 10
COc1ccc(/C=N/NC(=O)c2ccncc2)cc1Cn1nc([N+](=O)[O-])c(Br)c1C	none
O=C(Nc1ccccc1N1CCCC1)c1ccc(Br)o1	PMI act hi M6P 2.1 (no result: Cl transport mod, ROMK mod)
C/C(=N/NC(=O)c1cc2ccccc2cc1O)C1C(=O)c2ccccc2C1=O	Cl transport mod -2.8, ROMK mod 4.8
CCCn1c(SCC(=O)Nc2cc(S(=O)(=O)N(C)C)ccc2OC)n[nH]c1=O	none
O=C(Nc1ccc2snnc2c1)N1CCCCC1	none
Cc1ccc(C)c(NC(=S)NNC(=O)c2cc3c(s2)CCC(C)C3)c1 (centres undefined)	Cl transport mod 28 (no result: ROMK mod)
CC1CCCCC1NC(=S)NC(=O)c1sc2ccccc2c1Cl (centres undefined)	none
